Measured values as given in ChEMBL document CHEMBL1141084, “Analogues of thiolactomycin as potential antimalarial agents” (J Med Chem, 2005).

Tests used:
[1] = tested on: Trypanosoma cruzi; experiment: Inhibitory concentration against Trypanosoma cruzi [Tulahuen strain C2C4] in rat skeletal myoblasts upon incubation at 37 degrees C for 4 days in 5% CO2; format: functional, organism-based
[2] = tested on: Trypanosoma brucei rhodesiense; experiment: Inhibitory concentration against Trypanosoma brucei rhodesiense STIB 900 upon incubation at 37 degrees C in 5% CO2 for 72 hours; format: functional, organism-based
[3] = biological target: T1, Beta-ketoacyl-ACP-synthase III (Plasmodium falciparum) (UniProt O77078); experiment: Percent inhibition of Plasmodium falciparum beta-Ketoacyl-acyl carrier protein synthase III activity (MBP-pfKASIII) expressed in E. coli cells using [1-14C]acetyl-CoA as radioligand upon incubation at 37 degrees C for 15 minutes with compound dissolved in 2% DMSO at 100 uM
T1 sequence (whole entry): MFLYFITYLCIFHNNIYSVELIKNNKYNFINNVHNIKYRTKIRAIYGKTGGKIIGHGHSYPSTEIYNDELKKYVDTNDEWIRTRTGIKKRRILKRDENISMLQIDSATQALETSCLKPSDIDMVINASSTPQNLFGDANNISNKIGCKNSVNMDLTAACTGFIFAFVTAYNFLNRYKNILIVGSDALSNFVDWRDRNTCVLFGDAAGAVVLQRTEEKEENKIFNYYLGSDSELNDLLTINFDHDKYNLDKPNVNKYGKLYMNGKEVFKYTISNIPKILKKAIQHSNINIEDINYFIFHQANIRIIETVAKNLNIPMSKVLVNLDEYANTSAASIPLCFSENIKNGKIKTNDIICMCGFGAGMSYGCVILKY

[4] = tested on: Plasmodium falciparum; experiment: In vitro inhibitory concentration against chloroquine-resistant, pyrimethamine-resistant Plasmodium falciparum K1; format: functional, organism-based
[5] = tested on: Leishmania donovani; experiment: Inhibitory concentration against amastigotes of Leishmania donovani strain MHOM/ET/67/L82 upon incubation at 37 degrees C for 72 hours using alamar blue
[6] = biological target: T1, Beta-ketoacyl-ACP-synthase III (Plasmodium falciparum); experiment: Percent inhibition of recombinant Plasmodium falciparum beta-Ketoacyl-acyl carrier protein synthase III activity (MBP-pfKASIII) expressed in E. coli cells using [1-14C]acetyl-CoA as radioligand upon incubation at 37 degrees C for 15 minutes with compound dissolved in 2% DMSO at 10 uM; NA = no activity
Method in brief: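 MBP-fused pfKASIII from E. coli BL21(DE3) codon+RIL, amylose-purified, 500 ng per reaction. Buffer: 100 mM NaH2PO4 pH 6.6, with 25 µM E. coli ACP prereduced with 1 mM β-mercaptoethanol (37 °C, 30 min), 1 µg E. coli FabD, 65 µM malonyl-CoA and 45 µM [1-14C]acetyl-CoA. 2% DMSO final; 37 °C, 15 min. Read-out: filter disks, TCA-washed, scintillation-counted.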

Row | Compound | IC50 ([1]; Trypanosoma cruzi, 96 h) | IC50 ([2]; Trypanosoma brucei, 72 h) | inhibition [3] | IC50 ([4]; Plasmodium falciparum) | IC50 [5] | inhibition [6] | IC50 [1] | IC50 [2] | IC50 [4]
1 | CCCCCCC1(C)SC(O)=C(C)C1=O (stereo not given) | 127 µM | 112 µM | 10% | 139 µM | – | – | – | – | –
2 | CCCCCCCCCCC1(C)OC(O)=C(CC)C1=O (stereo not given) | 146 µM | 62 µM | – | 94 µM | – | – | – | – | –
3 | CCCCCCCCCCC1(C)SC(=O)C(CCC)=C1OCCCCCCO[Si](C)(C)C(C)(C)C (stereo not given) | 14 µM | 149 µM | 10% | 3 µM | 7 µM | – | – | – | –
4 | CCCCCCCCCCCCCCCCC1(C)SC(O)=C(CCC)C1=O (stereo not given) | 13 µM | 29 µM | 20% | 6 µM | 0.5 µM | – | – | – | –
5 | CCCCCCCCCCC1(C)SC(O)=C(Cc2ccccc2)C1=O (stereo not given) | 64 µM | 132 µM | 70% | 50 µM | – | – | – | – | –
6 | CCCCCCCCC1(C)SC(O)=C(CC)C1=O (stereo not given) | 165 µM | 157 µM | – | 54 µM | – | No activity | – | – | –
7 | CCCCCCCCCCC1(C)OC(O)=C(CCCC)C1=O (stereo not given) | 70 µM | 13 µM | 60% | > 15 µM | – | – | – | – | –
8 | CCCCCCC1(C)OC(O)=C(C)C1=O (stereo not given) | > 424 µM | 247 µM | – | 222 µM | – | No activity | – | – | –
9 | CCCCCCCCCCCCCCCCC1(C)SC(O)=C(Cc2ccccc2)C1=O (stereo not given) | 14 µM | 32 µM | 50% | 7 µM | 2 µM | – | – | – | –
10 | CCCC1(C/C=C(/C)CCC=C(C)C)C(=O)SC(C)C1=O (stereo not given) | 21 µM | 55 µM | 90% | 9 µM | 12 µM | – | – | – | –
11 | CCCCCCCCCCC1(C)SC(O)=C(CCC)C1=O (stereo not given) | 56 µM | 21 µM | 55% | 10 µM | – | – | – | – | –
12 | CCCC1=C(O)C(C)(CCCCCCO[Si](C)(C)C(C)(C)C)SC1=O (stereo not given) | 150 µM | 2 µM | – | 37 µM | 1 µM | No activity | – | – | –
13 | CC1=C(O)SC(C)C1=O (stereo not given) [THIOLACTONE] | > 624 µM | > 624 µM | – | > 347 µM | – | No activity | – | – | –
14 | CCCCCCCCCCC1(C)SC(=O)C(CCC)=C1OCCCCCCO (stereo not given) | 64 µM | 64 µM | 5% | 31 µM | 36 µM | – | – | – | –
15 | CCCCCCC1(C)SC(O)=C(CC)C1=O (stereo not given) | 195 µM | 71 µM | 5% | 61 µM | – | – | – | – | –
16 | CCCCCCCCCCCCCCCCC1(CC)SC(O)=C(C)C1=O (stereo not given) | 49 µM | 130 µM | 40% | 35 µM | – | – | – | – | –
17 | CCCC1=C(O)SC(C)C1=O (stereo not given) | > 522 µM | 288 µM | – | > 290 µM | – | No activity | – | – | –
18 | CCC1=C(O)SC(C)C1=O (stereo not given) | 568 µM | 357 µM | – | 233 µM | – | No activity | – | – | –
19 | CCCCCCCCCCC1SC(O)=C(C)C1=O (stereo not given) | 164 µM | 6 µM | 30% | 72 µM | – | – | – | – | –
20 | CCC1SC(O)=C(C)C1=O (stereo not given) | > 568 µM | > 568 µM | – | > 316 µM | – | No activity | – | – | –
21 | CCCCCCCCCCC1(C)SC(O)=C(CCCC)C1=O (stereo not given) | 77 µM | 8 µM | 60% | 71 µM | – | – | – | – | –

Row | Compound | IC50 ([1]; Trypanosoma cruzi, 96 h) | IC50 ([2]; Trypanosoma brucei, 72 h) | inhibition [3] | IC50 ([4]; Plasmodium falciparum) | IC50 [5] | inhibition [6] | IC50 [1] | IC50 [2] | IC50 [4]
22 | CCCCCCOCCOCCC1(C)SC(O)=C(CC)C1=O (stereo not given) | 195 µM | 119 µM | – | > 60 µM | – | No activity | – | – | –
23 | C=CCOC1=C(CCC)C(=O)SC1(C)CCCCCCCCCC (stereo not given) | 80 µM | 14 µM | – | 1 µM | 66 µM | No activity | – | – | –
24 | C=CCC1(C)C(=O)SC(C)C1=O (stereo not given) | > 488 µM | 79 µM | – | 62 µM | – | No activity | – | – | –
25 | CC1SC(O)=C(Cc2ccccc2)C1=O (stereo not given) | > 408 µM | 408 µM | – | 195 µM | – | No activity | – | – | –
26 | CCCC1=C(O)C(C)(CCCCCCO)SC1=O (stereo not given) | 64 µM | 64 µM | – | 157 µM | 88 µM | No activity | – | – | –
27 | CCCCCCCCCCC1(CC)SC(O)=C(C)C1=O (stereo not given) | 72 µM | 153 µM | 15% | 65 µM | – | – | – | – | –
28 | CCCCCCCCCCC1(C)NC(=O)C(C(C)=O)=C1O (stereo not given) | 153 µM | 7 µM | – | 63 µM | 3 µM | No activity | – | – | –
29 | CCC1=C(O)OC(C)C1=O (stereo not given) | > 633 µM | > 633 µM | – | > 351 µM | – | – | – | – | –
30 | CCCC1=C(OC)C(C)SC1=O (stereo not given) | 359 µM | 9 µM | – | 45 µM | 100 µM | No activity | – | – | –
31 | CCCCCCCCCCCCCCCCC1(C)SC(O)=C(C)C1=O (stereo not given) | 28 µM | 62 µM | 55% | 25 µM | – | – | – | – | –
32 | CC(C)=CCC1(C)SC(O)=C(C)C1=O (stereo in doubt; 1a) | – | – | 30% | – | 56 µM | – | > 142 µM | 182 µM | > 95 µM
33 | CC(C)=CCC/C(C)=C/CC1(C)SC(O)=C(C)C1=O (stereo not given) | 68 µM | 190 µM | 45% | 40 µM | – | – | – | – | –
34 | CCCCCCCCCCC1(C)SC(O)=C(C)C1=O (stereo not given) | 68 µM | 171 µM | 30% | 36 µM | – | – | – | – | –
35 | CCCCCCCCCCC1(C)SC(=O)C(CCC)=C1OCc1ccccc1 (stereo not given) | 13 µM | > 223 µM | – | 4 µM | > 74 µM | No activity | – | – | –
36 | CCCCCCCCCCC1(C)SC(=O)C(C/C=C(/C)CCC=C(C)C)(CCC)C1=O (stereo not given) | > 66 µM | > 200 µM | – | 77 µM | > 66 µM | No activity | – | – | –
37 | CCCCCCCCCCCCCCCCC1(C)SC(O)=C(CC)C1=O (stereo not given) | 43 µM | 47 µM | 65% | 19 µM | – | – | – | – | –
38 | C=CCOC1=C(C)C(=O)SC1(C)CCCCCCCCCC (stereo not given) | 30 µM | 167 µM | 5% | 6 µM | – | – | – | – | –
39 | C=CCC1(CCC)C(=O)SC(C)(CCCCCCCCCC)C1=O (stereo not given) | 47 µM | 9 µM | – | 19 µM | 82 µM | No activity | – | – | –
40 | C=CCC1(C)C(=O)SC(C)(CCCCCCCCCC)C1=O (stereo not given) | 55 µM | 157 µM | 5% | 26 µM | – | – | – | – | –
41 | CCCCCCCCCCC1(C)SC(O)=C(CC)C1=O (stereo not given) | 54 µM | 97 µM | 40% | 15 µM | – | – | – | – | –
42 | CCCCCCCCC1(C)SC(O)=C(C)C1=O (stereo not given) | > 350 µM | 194 µM | 10% | 153 µM | – | – | – | – | –
